The target in test [1] is T1, 5-hydroxytryptamine receptor 1A (Homo sapiens, UniProt P08908).
T1 sequence (P08908 whole entry): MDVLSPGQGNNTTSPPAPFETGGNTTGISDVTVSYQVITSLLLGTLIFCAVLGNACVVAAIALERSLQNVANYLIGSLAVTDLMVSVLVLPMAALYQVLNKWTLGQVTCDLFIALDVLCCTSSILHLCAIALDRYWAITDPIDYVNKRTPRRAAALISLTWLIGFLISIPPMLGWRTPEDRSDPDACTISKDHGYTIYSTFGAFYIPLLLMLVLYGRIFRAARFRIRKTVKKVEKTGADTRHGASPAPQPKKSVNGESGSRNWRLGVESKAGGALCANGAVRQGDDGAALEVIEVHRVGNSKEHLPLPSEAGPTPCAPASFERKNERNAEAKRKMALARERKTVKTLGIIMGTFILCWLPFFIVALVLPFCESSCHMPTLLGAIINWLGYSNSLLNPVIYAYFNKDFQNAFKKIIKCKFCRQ
Nature of the test: Compound was tested for the displacement of [3H]5-HT binding to cloned 5-hydroxytryptamine 1A receptor stably expressed in CHO cells. Format: cell-based. Background: Displacement assays read how much labelled ligand stays bound in the presence of the test substance.

Test [2] addresses T2, 5-hydroxytryptamine receptor 1B (Homo sapiens, UniProt P28222). Nature of the test: Displacement of [3H]5-HT binding to cloned 5-hydroxytryptamine 1B receptor stably expressed in CHO cells. Format: cell-based. In short, it runs like this: (§1)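 Membranes from thawed CHO cells with human 5-HT1B or 5-HT1D, washed in 50 mM Tris-HCl pH 7.7, preincubated 10 min at 37 °C to remove endogenous 5-HT. Buffer holds 0.1% ascorbate, 10 μM pargyline and 4 mM CaCl2. Uses 2.0 nM [3H]5-HT, 30 min at 37 °C; 10 μM 5-HT defines nonspecific binding. Filtration; IC50 by nonlinear regression; duplicates, 2–5 occasions.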

Test [3] addresses T3, 5-hydroxytryptamine receptor 1D (Homo sapiens, UniProt P28221). Put plainly: Agonist-induced [35S]- GTPgammaS binding in CHO cells stably transfected with 5-hydroxytryptamine 1D receptor. Format: cell-based. In short, it runs like this: (§2)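 Membranes from thawed CHO cells with human 5-HT1D, prepared in ice-cold 20 mM Hepes/EDTA at pH 7.4, spun at 40000g. Assay buffer: 100 mM NaCl, 10 mM MgCl2, 0.1% ascorbate, 10 μM pargyline. GDP 100 μM plus drug, 20 min at 30 °C, then ice 15 min. Then 100 pM [35S]GTPγS, 30 min at 30 °C, filtration. Emax is taken as % of maximal 5-HT response; duplicates, 2–5 occasions.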

The target in test [4] is T4, 5-hydroxytryptamine receptor 1F (Homo sapiens, UniProt P30939).
T4 sequence (P30939 whole entry): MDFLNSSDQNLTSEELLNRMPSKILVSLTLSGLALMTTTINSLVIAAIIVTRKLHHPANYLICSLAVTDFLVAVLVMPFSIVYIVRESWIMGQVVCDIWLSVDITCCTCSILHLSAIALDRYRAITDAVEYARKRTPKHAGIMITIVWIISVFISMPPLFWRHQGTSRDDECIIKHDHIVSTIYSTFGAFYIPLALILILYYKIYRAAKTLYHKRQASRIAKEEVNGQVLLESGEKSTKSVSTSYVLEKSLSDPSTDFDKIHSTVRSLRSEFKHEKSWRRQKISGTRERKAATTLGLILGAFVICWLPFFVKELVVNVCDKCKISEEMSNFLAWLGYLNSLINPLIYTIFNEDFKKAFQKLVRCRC
Put plainly: Compound was tested for the displacement of [3H]5-HT binding to cloned human 5-hydroxytryptamine 1F receptor stably expressed in CHO cells. Format: cell-based.

Test [5] has as its target 5-hydroxytryptamine receptor 1E (Homo sapiens, UniProt P28566). Nature of the test: Compound was tested for the displacement of [3H]5-HT binding to cloned human 5-hydroxytryptamine 1E receptor stably expressed in CHO cells. Format: cell-based.
Test [6] concerns the target 5-hydroxytryptamine receptor 2A (Homo sapiens, UniProt P28223). Nature of the test: Compound was tested for the displacement of [3H]5-HT binding to cloned human 5-hydroxytryptamine 2A receptor stably expressed in CHO cells. Format: cell-based.
Test [7] addresses 5-hydroxytryptamine receptor 5A (Homo sapiens, UniProt P47898). Nature of the test: Compound was tested for the displacement of [3H]5-HT binding to cloned human 5-hydroxytryptamine 5A receptor stably expressed in CHO cells. Format: cell-based.
Test [8] deals with 5-hydroxytryptamine receptor 7 (Rattus norvegicus, UniProt P32305). Nature of the test: Compound was tested for the displacement of [3H]5-HT binding to cloned rat 5-hydroxytryptamine 7 receptor stably expressed in CHO cells. Format: cell-based.
Test [9] deals with 5-hydroxytryptamine receptor 6 (Rattus norvegicus, UniProt P31388). Nature of the test: Compound was tested for the displacement of [3H]5-HT binding to cloned rat 5-hydroxytryptamine 6 receptor stably expressed in CHO cells. Format: cell-based.
A short description of test [10]: Ratio of IC50 for human 5-HT1B to human 5-HT1D receptors.
Test [11] concerns the target T2, 5-hydroxytryptamine receptor 1B. Put plainly: Binding affinity at cloned human 5-hydroxytryptamine 1B receptor stably expressed in CHO cells by [3H]5-HT displacement. Format: cell-based.
Test [12] has as its target T3, 5-hydroxytryptamine receptor 1D. Put plainly: Binding affinity at human cloned 5-hydroxytryptamine 1D receptor stably expressed in CHO cells by [3H]5-HT displacement. Format: cell-based. In short, it runs like this: as §1
For test [13] the target is unchanged. Put plainly: Maximum stimulation of [35S]GTP-gamma-S, binding in CHO cells expressing human 5-HT-1d relative to 5-HT. Format: functional, cell-based. An outline of the steps:
as §2

T3 sequence (P28221 whole entry): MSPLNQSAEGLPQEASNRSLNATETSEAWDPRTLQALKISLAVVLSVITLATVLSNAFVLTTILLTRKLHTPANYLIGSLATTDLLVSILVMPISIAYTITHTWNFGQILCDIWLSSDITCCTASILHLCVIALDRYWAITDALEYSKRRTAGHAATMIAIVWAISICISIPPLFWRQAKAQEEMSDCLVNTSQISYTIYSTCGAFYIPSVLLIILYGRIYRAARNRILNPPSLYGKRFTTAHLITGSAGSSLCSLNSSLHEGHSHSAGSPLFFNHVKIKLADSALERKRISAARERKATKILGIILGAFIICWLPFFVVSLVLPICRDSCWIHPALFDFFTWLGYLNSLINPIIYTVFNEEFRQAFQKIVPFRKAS
T2 sequence (P28222 whole entry): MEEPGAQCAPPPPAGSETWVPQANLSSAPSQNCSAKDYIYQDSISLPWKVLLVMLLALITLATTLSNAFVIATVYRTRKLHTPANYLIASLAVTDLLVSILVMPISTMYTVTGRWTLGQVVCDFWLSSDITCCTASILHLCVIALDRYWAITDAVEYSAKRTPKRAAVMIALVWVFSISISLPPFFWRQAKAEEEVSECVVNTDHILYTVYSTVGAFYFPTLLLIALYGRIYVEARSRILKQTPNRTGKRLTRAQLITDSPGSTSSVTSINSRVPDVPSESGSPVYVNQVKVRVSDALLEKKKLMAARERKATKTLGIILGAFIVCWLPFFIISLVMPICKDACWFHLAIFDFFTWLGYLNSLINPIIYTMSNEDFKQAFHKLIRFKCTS
Chain of 5-hydroxytryptamine receptor 2A (P28223 whole entry): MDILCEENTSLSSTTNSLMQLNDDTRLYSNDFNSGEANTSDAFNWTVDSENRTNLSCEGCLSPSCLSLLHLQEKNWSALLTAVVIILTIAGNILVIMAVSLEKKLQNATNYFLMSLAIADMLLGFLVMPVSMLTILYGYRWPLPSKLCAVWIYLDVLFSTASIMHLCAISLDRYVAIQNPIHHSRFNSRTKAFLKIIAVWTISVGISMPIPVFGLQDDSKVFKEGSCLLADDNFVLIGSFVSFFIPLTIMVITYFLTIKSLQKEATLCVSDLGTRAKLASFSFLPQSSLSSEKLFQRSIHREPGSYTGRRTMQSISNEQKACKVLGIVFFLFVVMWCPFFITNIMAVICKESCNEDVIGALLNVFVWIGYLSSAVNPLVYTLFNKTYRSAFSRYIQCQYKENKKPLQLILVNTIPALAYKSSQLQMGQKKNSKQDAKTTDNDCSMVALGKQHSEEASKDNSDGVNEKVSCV
Chain of 5-hydroxytryptamine receptor 1E (P28566 whole entry): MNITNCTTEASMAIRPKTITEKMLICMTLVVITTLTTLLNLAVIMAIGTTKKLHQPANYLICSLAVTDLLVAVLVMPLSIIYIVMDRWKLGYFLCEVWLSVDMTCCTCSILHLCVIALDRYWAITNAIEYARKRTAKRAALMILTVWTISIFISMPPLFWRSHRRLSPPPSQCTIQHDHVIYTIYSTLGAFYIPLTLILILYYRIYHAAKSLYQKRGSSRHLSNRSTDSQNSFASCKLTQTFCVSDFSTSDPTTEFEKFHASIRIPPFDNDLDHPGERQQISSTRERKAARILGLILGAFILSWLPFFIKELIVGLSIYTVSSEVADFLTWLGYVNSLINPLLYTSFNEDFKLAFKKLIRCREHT
Chain of 5-hydroxytryptamine receptor 6 (P31388 whole entry): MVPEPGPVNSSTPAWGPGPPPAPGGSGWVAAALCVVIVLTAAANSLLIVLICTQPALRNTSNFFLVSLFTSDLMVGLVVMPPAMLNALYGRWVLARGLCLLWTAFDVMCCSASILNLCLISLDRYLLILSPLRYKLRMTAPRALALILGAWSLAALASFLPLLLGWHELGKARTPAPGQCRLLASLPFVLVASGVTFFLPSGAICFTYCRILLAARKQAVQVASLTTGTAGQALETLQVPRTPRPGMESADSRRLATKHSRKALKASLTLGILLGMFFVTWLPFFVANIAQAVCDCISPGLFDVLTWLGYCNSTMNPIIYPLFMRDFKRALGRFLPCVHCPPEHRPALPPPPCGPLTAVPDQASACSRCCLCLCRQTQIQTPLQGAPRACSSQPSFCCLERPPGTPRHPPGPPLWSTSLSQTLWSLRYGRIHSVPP
Chain of 5-hydroxytryptamine receptor 5A (P47898 whole entry): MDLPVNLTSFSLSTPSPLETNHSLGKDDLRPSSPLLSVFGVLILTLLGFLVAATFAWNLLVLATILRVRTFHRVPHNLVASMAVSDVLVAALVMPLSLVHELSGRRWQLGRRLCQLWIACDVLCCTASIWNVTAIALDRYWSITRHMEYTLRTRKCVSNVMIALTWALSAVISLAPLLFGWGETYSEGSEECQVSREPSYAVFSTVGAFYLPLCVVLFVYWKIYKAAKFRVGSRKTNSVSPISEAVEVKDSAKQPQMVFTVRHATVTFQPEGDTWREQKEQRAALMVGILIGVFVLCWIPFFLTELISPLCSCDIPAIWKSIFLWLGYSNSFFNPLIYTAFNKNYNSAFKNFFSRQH
Chain of 5-hydroxytryptamine receptor 7 (P32305 whole entry): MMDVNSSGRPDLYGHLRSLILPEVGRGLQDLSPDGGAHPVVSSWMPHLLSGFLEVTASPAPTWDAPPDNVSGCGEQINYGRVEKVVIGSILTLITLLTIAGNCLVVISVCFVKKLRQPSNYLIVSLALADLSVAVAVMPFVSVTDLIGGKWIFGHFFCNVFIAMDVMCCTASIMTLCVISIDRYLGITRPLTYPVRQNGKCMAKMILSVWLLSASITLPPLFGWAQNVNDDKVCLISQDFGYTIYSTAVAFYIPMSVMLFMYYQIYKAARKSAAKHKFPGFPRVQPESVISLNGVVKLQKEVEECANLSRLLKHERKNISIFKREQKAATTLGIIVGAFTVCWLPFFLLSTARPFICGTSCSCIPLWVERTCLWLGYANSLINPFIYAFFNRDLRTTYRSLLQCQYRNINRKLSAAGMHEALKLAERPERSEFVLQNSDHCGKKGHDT

As to `OC[C@H](NC1CCN(CCCc2c[nH]c3ccc(-n4cnnc4)cc23)CC1)c1ccc(F)cc1`, the IC50 (in general, the concentration that gives 50% inhibition) is 66 nM in [1]; 150 nM in test [2]; more than 10000 nM in [4]; more than 10000 nM in [5]; 1100 nM in test [6]; more than 10000 nM in test [7]. Moreover, the IC50 was 540 nM in test [8] and more than 10000 nM in test [9]. In addition, in test [3], the concentration for a half-maximal effect (EC50) (usually the concentration giving half of the maximal effect) was determined as 0.8 nM. The Selectivity in test [10] is 170.
For the compound `CN(C1CCN(CCCc2c[nH]c3ccc(-n4cnnc4)cc23)CC1)[C@@H](CO)c1ccccc1`, the IC50 was found to be 210 nM in [11] and 4.5 nM in [12]. In [3], this compound displayed a half-maximal effective concentration (EC50) of 10 nM. In test [13], this compound had an Efficacy of 82%. Besides, the Selectivity in test [10] is 47.
With `OC[C@@H](NC1CCN(CCCc2c[nH]c3ccc(-n4cnnc4)cc23)CC1)c1ccccc1`, the IC50 in [11] is 160 nM; in test [12], 3.5 nM. In addition, the concentration for a half-maximal effect (EC50) in test [3] was 2.6 nM. The Efficacy in [13] worked out at 67%. For the same compound, in test [10], the Selectivity amounted to 46.
For `OC[C@H](Cc1ccccc1)NC1CCN(CCCc2c[nH]c3ccc(-n4cnnc4)cc23)CC1`, the IC50 was found to be 140 nM in test [11] and 2.1 nM in test [12]. The compound also came in with a 50% effective concentration (EC50) in [3] of 3.6 nM. This compound came in with an Efficacy in [13] of 76%. Besides, the Selectivity in [10] came to 67.

The values are drawn from ChEMBL document CHEMBL1132157 (J Med Chem, 1999).
